This passage reports Displacement, minimal effective dose and IC50 results from ChEMBL document CHEMBL1124445, “Synthesis and pharmacology of a series of 3- and 4-(phosphonoalkyl)pyridine- and -piperidine-2-carboxylic acids. Potent N-methyl-D-aspartate receptor antagonists” (J Med Chem, 1989).

A short description of assay [1]: Percent displacement determined by inhibition of [3H]-CPP binding against N-methyl-D-aspartate glutamate receptor in mice at 10 uM.
The subject of the next assay is Mus musculus. The assay can be described thus: Ability to protect against NMDA-induced lethality in mice after intraperitoneal administration. It is filed as functional. As to conditions: ip, read-out: MED. The method, boiled down:
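Mice received the test drug ip 30 min before NMDA at 200 mg/kg ip; compounds were racemic. Five animals per dose. The endpoint was survival for more than 30 min after the NMDA injection. MED is the dose at which at least three of the five mice survived. The highest dose tested was 160 mg/kg.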

Assay [2] in a line: Compound was evaluated for the inhibition of the binding of [3H]-CPP against NMDA receptor in mice. The method, boiled down: (§1)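 Racemic compounds tested for displacement of [3H]CPP binding to the NMDA receptor. Affinity reported as IC50 in nM.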
The nature of assay [3]: Compound was evaluated for the inhibition of the binding of [3H]CPP against N-methyl-D-aspartate glutamate receptor in mice. The method, boiled down: as §1
Assay [4] can be described thus: Percent displacement determined by inhibition of [3H]CPP binding against NMDA receptor in mice at 10 uM.
Assay [5] in a line: Compound was evaluated for the inhibition of the binding of [3H]CPP against NMDA in mice.

`O=C(O)c1cc(CCCCP(=O)(O)O)ccn1`: the Displacement in assay [1] was 25%. In the assay with Mus musculus, the minimal effective dose is more than 160 mg/kg.

In the case of `O=C(O)c1ncccc1CCP(=O)(O)O`, the IC50 in assay [2] came out at 3500 nM. Moreover, the minimal effective dose in the assay with Mus musculus was more than 160 mg/kg.

Consider `O=C(O)C1CN(CCCP(=O)(O)O)CCN1` (stereo unspecified), for which, in assay [3], the IC50 was found to be 72 nM. Also, the minimal effective dose with Mus musculus came to 2.5 mg/kg.

Consider `O=C(O)[C@@H]1C[C@H](CP(=O)(O)O)CCN1` [SELFOTEL], for which, in assay [2], the IC50 came out at 95 nM. For the same compound, the minimal effective dose with Mus musculus amounted to 10 mg/kg.

Turning to `O=C(O)[C@H]1NCCC[C@H]1CCP(=O)(O)O`, the IC50 in assay [2] was determined as 1000 nM. The minimal effective dose in the assay on Mus musculus was found to be 160 mg/kg.

On to `O=C(O)[C@H]1NCCC[C@H]1CP(=O)(O)O`, for which the Displacement in assay [1] was 19%.

In the case of `O=C(O)c1cc(CCCP(=O)(O)O)ccn1`, in assay [1], the Displacement worked out at 34%. Further, the minimal effective dose in the assay on Mus musculus is more than 160 mg/kg.

As to `O=C(O)c1cc(CP(=O)(O)O)ccn1`, in assay [4], the Displacement was 4%. For the same compound, the minimal effective dose in the assay on Mus musculus is more than 160 mg/kg.

For the compound `O=C(O)c1ncccc1/C=C/P(=O)(O)O`, the Displacement in assay [1] came out at 26%. For the same compound, the minimal effective dose with Mus musculus was more than 160 mg/kg.

On to `O=C(O)c1cc(CCP(=O)(O)O)ccn1`, for which the IC50 in assay [3] stood at 3500 nM. In the assay with Mus musculus, the minimal effective dose is more than 160 mg/kg.

With `O=C(O)c1ncccc1CP(=O)(O)O`, in assay [4], the Displacement is -18%. Also, the minimal effective dose with Mus musculus is more than 160 mg/kg.

In the case of `O=C(O)[C@@H]1C[C@H](CCCCP(=O)(O)O)CCN1`, in assay [1], the Displacement came out at 26%. Further, in the assay on Mus musculus, the minimal effective dose is more than 160 mg/kg.

With `O=C(O)[C@@H]1C[C@H](CCCP(=O)(O)O)CCN1`, the IC50 in assay [3] came to 120 nM. Further, the minimal effective dose with Mus musculus came to 40 mg/kg.

In turn, `O=C(O)[C@@H]1C[C@H](CCP(=O)(O)O)CCN1` yielded an IC50 in assay [3] of 6600 nM. Further, in the assay on Mus musculus, the minimal effective dose is more than 160 mg/kg.

`NC(CCCCCP(=O)(O)O)C(=O)O` (stereo unspecified) [AP-7] returned an IC50 in assay [5] of 320 nM. Moreover, the minimal effective dose in the assay on Mus musculus is 160 mg/kg.

In the case of `O=C(O)c1ncccc1/C=C\P(=O)(O)O`, the Displacement in assay [1] turned out to be 20%. In addition, in the assay with Mus musculus, the minimal effective dose was more than 160 mg/kg.

Broadly, the IC50 is the midpoint of a concentration-inhibition curve.
